CHRM4 PAM: human M4 muscarinic receptor positive allosteric modulators, primary screen, CHO-K1 cells, Fluo-8 calcium fluorescence; 360,000 compounds, 0.4% hits; CHO-K1 hM4/Gqi5, ACh EC20; 0% = ACh EC20, 100% = maximal ACh; AID 624126, 2012; Muscarinic acetylcholine receptor M4 (Homo sapiens), P08173; activation, % at 3 µM;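 active = activation above its plate's cutoff, the mean activation of sample wells plus 3 SD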
M5 antag: human M5 muscarinic receptor antagonists, primary screen, CHO cells, Fluo-8 calcium fluorescence | Muscarinic acetylcholine receptor M5 (Homo sapiens), P08912 | CHO-hM5 cells, ACh EC80 | inhibition, % at 3 µM | 360,000 compounds, 0.59% hits | AID 624040, 2012;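 active = inhibition above a per-plate cutoff, the mean of that plate's test compounds plus 3 SD, cut at about 27% in these data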
Target sequence (P08912 whole entry, looked up): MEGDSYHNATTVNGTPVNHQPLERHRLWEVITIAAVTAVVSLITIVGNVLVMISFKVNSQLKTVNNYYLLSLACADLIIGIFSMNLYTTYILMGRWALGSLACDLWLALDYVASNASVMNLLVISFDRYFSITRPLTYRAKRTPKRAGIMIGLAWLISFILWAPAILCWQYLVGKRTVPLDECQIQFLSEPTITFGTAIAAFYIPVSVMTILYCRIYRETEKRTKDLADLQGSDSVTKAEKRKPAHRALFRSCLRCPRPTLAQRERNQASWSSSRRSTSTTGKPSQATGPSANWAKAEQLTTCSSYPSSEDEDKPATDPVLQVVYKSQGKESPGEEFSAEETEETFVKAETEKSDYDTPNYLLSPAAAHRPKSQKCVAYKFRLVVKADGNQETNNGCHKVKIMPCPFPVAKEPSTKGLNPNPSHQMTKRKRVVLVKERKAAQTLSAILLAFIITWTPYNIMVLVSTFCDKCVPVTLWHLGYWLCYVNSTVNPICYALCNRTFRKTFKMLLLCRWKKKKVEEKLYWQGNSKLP
M5 PAM: human M5 muscarinic receptor positive allosteric modulators, primary screen, CHO-K1 cells, Fluo-8 calcium fluorescence | CHO-K1 hM5, ACh EC20 PAM; 0% = ACh EC20, 100% = ACh EC100 | Muscarinic acetylcholine receptor M5 (Homo sapiens), P08912 | 360,000 compounds, 0.3% hits | AID 624038, 2012 | activation, % at 3 µM;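 active = activation above the run cutoff, the mean activation of all test compounds plus 3 SD, cut at about 18% in these data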
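Assay system: CHO-K1 hM5 cells / Incubation: Fluo-8 loading 80 min at 37 °C plus 30 min room temperature / Technique: Fluo-8 calcium dye fluorescence, kinetic read / Repeats: single replicate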
CHRM5 agonist: human M5 muscarinic receptor agonists, primary screen, CHO-K1 cells, Fluo-8 calcium fluorescence. 360,000 compounds, 0.19% hits. Muscarinic acetylcholine receptor M5 (Homo sapiens), P08912. CHO-K1 hM5 cells; 0% DMSO wells, 100% maximal acetylcholine response. activation, % at 3 µM. AID 624037, 2012;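 active = activation above the run's mean over test compounds plus 3 SD, cut at about 23% in these data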;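 also: signal is peak over basal fluorescence ratio across the kinetic read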
M4 ag: human M4 muscarinic receptor agonists, primary screen, CHO-K1 cells, Fluo-8 calcium fluorescence; CHO-K1 hM4/Gqi5; vehicle 0%, full acetylcholine response 100%; activation, % at 3 µM; 360,000 compounds, 0.14% hits; Muscarinic acetylcholine receptor M4 (Homo sapiens), P08173;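 active = activation above the run mean over all test wells plus 3 SD, cut at about 32% in these data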;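 also: peak over basal fluorescence ratio per well then scaled between controls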
CHRM4 antagonist: human M4 muscarinic receptor antagonists, primary screen, CHO cells, Fluo-8 calcium fluorescence. Muscarinic acetylcholine receptor M4 (Homo sapiens), P08173. CHO-hM4 cells, ACh EC80. inhibition, % at 3 µM. 360,000 compounds, 0.73% hits;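 active = inhibition above its plate's cutoff, the mean inhibition of sample wells plus 3 SD, cut at about 27% in these data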
Each line names hits and unclear results; the compound was inactive in the other large screens. In the library only some 1.8% were active in any assay of this set; here they are far more common.

CN(C)C1(CN=Cc2cc(Cl)cc([N+](=O)[O-])c2O)CCCCC1	none
COc1ccccc1C(CNC(=O)c1cccc(S(=O)(=O)Nc2ccc(F)cc2)c1)N1CCCC1 (stereo not given)	M5 antag 47, CHRM4 antagonist 36
CCOC(=O)c1ccc(N2C(=O)C(O)=C(C(C)=O)C2c2ccc([N+](=O)[O-])cc2)cc1 (stereo not given)	M5 PAM 19
O=C(/C=C/c1ccc(F)cc1)NC(=S)Nc1ccccc1C(=O)NC1CCCCC1	M5 PAM 21
O=C(Oc1cccc(Nc2ncnc3ccccc23)c1)c1ccccc1Cl	M5 antag 45, CHRM4 antagonist 34
c1cc2c(cc1CN1CCN(C3CCCCCC3)CC1)OCO2	CHRM4 antagonist 46
COc1cccc(C(=O)Oc2ccc3ccc(=O)oc3c2)c1	none
CN(Cc1ccccc1)C(=O)c1ccc(NC(=O)Cc2ccc([N+](=O)[O-])cc2)cc1	CHRM5 agonist 26
O=c1[nH]c(C2CCN(S(=O)(=O)c3cccc(Cl)c3)CC2)nc2c1nnn2Cc1ccccc1	CHRM4 antagonist 96
COc1ccc([N+](=O)[O-])c(S(=O)(=O)c2ccccc2)n1	CHRM4 antagonist 29.6
CCC(C)(C)c1ccc(OCCCC[n+]2cccc(C)c2C)c(C(C)(C)CC)c1	M5 antag 47, CHRM4 antagonist 62
CCCCc1nc2n[nH]c(N)c2c2c1CCCC2	M5 PAM 22.3
CN1CCC(Oc2ccccc2Sc2ccc(C(F)(F)F)cc2)CC1	none
CC(=O)Nc1cccc(Oc2nc(NCCN(C)C)nc3ccsc23)c1	none
O=C(COc1ccccc1)Nc1cccc(-c2nc3cc4ccccc4cc3[nH]2)c1	CHRM4 antagonist 29.8
C=CCn1c2c(c(=O)[nH]c1=S)CN(C(C)c1ccccc1)CN2 (stereo not given)	none
Cc1csc(NC(=O)C2CCN(S(=O)(=O)c3ccc4c(c3)oc(=O)n4C)CC2)n1	none
Cc1cccn2cc(CNS(=O)(=O)c3ccc4ccccc4c3)nc12	none
Cc1[nH]c2c(C)cccc2c(=O)c1CN1CCCCCC1	none
CC[N+](C)(C)CCN(Cc1ccc(Cl)cc1)c1ccccn1	M5 antag 46.6
Cc1nnc(N2CCOCC2)c2ccccc12	CHRM4 PAM 25
Cc1nn(CC(=O)N2CCc3ccccc32)c(C)c1S(=O)(=O)NC(C)(C)C	CHRM4 PAM 16.3
COc1ccccc1-c1c(C(F)(F)F)oc2cc(OC(=O)c3ccc([N+](=O)[O-])cc3)ccc2c1=O	CHRM4 PAM 21.2
CC(=O)N1N=C(c2ccc(C)cc2)OC1c1ccc(Br)cc1 (stereo not given)	none
Cc1cccc(C)c1NS(=O)(=O)c1ccc2c(c1)NC(=O)CO2	M5 PAM 19.2
Cc1sc2ncnc(NCC(c3ccco3)N3CCCC3)c2c1C (stereo not given)	CHRM4 antagonist 40
Nc1[nH]ncc1S(=O)(=O)c1ccccc1	none
CC[C@H](C)[C@H](NS(=O)(=O)c1ccc(C)cc1)C(=O)N1CCC(C(=O)N[C@H](C(=O)O)C(C)C)CC1	M5 PAM 20
CSCCC(=O)N1CCN(CC(=O)N2CCCC2)CC1	none
CCOc1ccc(N2CC(C(=O)N3CCN(c4ccccn4)CC3)CC2=O)cc1 (stereo not given)	none
Fc1ccc2[nH]c3c(N4CCc5ccccc5C4)ncnc3c2c1	M5 antag 27
Cc1ccc(NC(=O)OCCN2CCN(S(=O)(=O)c3ccc(C)cc3)CCC2=O)cc1	none
COc1ccc(NC(=O)c2cccnc2Nc2ccc(OC)cc2)cc1	CHRM4 antagonist 52
O=C1c2ccccc2NC(c2ccccc2O)N1c1ccc(F)cc1 (stereo not given)	none
O=[N+]([O-])c1cc(CN2CCCC2)ccc1Sc1ccc(Cl)cc1	none
O=C(O)C1C2C=CC(C2)C1C(=O)NCc1ccc(Cl)c(Cl)c1 (stereo not given)	none
CCOC(=O)c1c(NC(=O)c2ccco2)sc2c1CCCCC2	none
Cc1cc(C)cc(C(O)c2ncc(-c3ccccc3)[nH]2)c1 (stereo not given)	none
CCOC(=O)/C(=C/c1ccc(Cl)cc1)NC(=O)c1ccco1	CHRM4 PAM 23.5
S=C(c1ccc(-c2ccc(Cl)cc2Cl)o1)N1CCCCC1	none
O=C(NCc1ccc2c(c1)OCO2)c1nc(S(=O)(=O)Cc2ccccc2F)ncc1Cl	CHRM4 antagonist 38
COc1cccc(OC(=O)c2cc3ccccc3oc2=O)c1	CHRM4 PAM 18, M5 PAM 19
CCOC(=O)/C=C/C(=O)Nc1ccc(Oc2ccccc2)cc1	M5 antag 35.8
Cc1ccc(CN(C(=O)COc2cccc(C)c2C)C2CCS(=O)(=O)C2)o1 (stereo not given)	none
CC(=O)NCCNC(=O)c1ccc(NC2=NC3CS(=O)(=O)CC3S2)cc1 (stereo not given)	M5 antag 29, M5 PAM 27
Cc1cc(NS(=O)(=O)c2ccc(NC(=O)c3ccc(Cl)cc3[N+](=O)[O-])cc2)no1	none
CSc1nsc(SC)c1C(=O)Nc1ccc(C(C)(C)C)cc1	none
CCOC(=O)c1cc(-c2cccs2)[nH]n1	none
COc1ccc(CCNC(=O)C2CC2)cc1OC	none
CCC(C)C(NC(=O)C1CCC(C)CC1)C(=O)NC(C(=O)OC)C(C)C (stereo not given)	CHRM4 PAM 20.3
O=c1[nH]c(C2CCN(S(=O)(=O)c3ccc(S(=O)(=O)NC4CC4)cc3)CC2)nc2c1nnn2Cc1ccccc1	CHRM4 antagonist 63
COc1ccc(CCNC(=O)CSc2nn3c(=O)c(C)nnc3s2)cc1OC	CHRM4 PAM 17.3
COc1cccc(CN(C)C(=O)c2cc(-c3ccc(F)cc3)nc3ccccc23)c1	none
CC1(C)CC(=O)C=C(c2ccc(-c3ccc4[nH]ccc4c3)cc2)C1=O	none

Assay outcomes from PubChem.
